Experimental findings from paper PMC4050191 (FEBS Open Bio, 2014) are described below.

In experiment [1] the target is transducin β (Trd) 325-340 (UniProt P62873). As to the kind of experiment: ITC, peptide titrated into centrin. To be noted: reference: wild type C-HsCen1; sites T138. (In general: ITC needs no label: the signal is the heat of the interaction.)
Experiment [2] deals with CK2 (catalytic α and regulatory β subunits complex) (Homo sapiens, UniProt P67870+P68400). Nature of the experiment: In vitro phosphorylation by CK2, HPLC quantification. It is filed as biochemical. To be noted: for reduction of phosphorylation by addition of Ca2+: CK2, 37 °C.
Experiment [3] addresses human centrin 1, full-length (human) (UniProt Q12798). Nature of the experiment: ITC.
Experiment [4] deals with HsCen1 (full-length human centrin 1). Nature of the experiment: ITC, peptide binding to full-length HsCen1. The conditions noted are these: absence of Ca2+. The essentials:
(§1)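 Recombinant human centrin (full-length or C-terminal domain; Asp variants made by double-PCR mutagenesis) was expressed in E. coli BL21(DE3), heat-treated at 63 °C, then purified by ion-exchange, phenyl and gel-filtration chromatography. ITC at 30 °C: 10 μM centrin titrated with 100 μM N-acetylated, C-amidated peptide in 50 mM MOPS, 100 mM NaCl, pH 7.5, plus 1 mM CaCl₂ or 2 mM EDTA. Dilution heats subtracted; data fitted for n, Ka and ΔH.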

The next experiment relates to C-HsCen2-T138D. As to the kind of experiment: ITC, peptide binding to C-HsCen2 T138D. On the set-up: species or system human. The conditions noted are these: presence of Ca2+; versus C-HsCen2 wild type. The essentials:
as §1

For another experiment, the system named is C-HsCen2-S158D. As to the kind of experiment: ITC, peptide binding to C-HsCen2 S158D. On the set-up: species or system human. To be noted: versus C-HsCen2 wild type. The essentials:
as §1

For a further experiment, the system named is C-HsCen2 T138D-S158D. As to the kind of experiment: ITC, peptide binding to C-HsCen2 T138D-S158D. To be noted: presence of Ca2+; versus C-HsCen2 wild type. On the set-up: species or system human. The essentials:
as §1

Experiment [5] addresses C-terminal domain of human centrin 1 T138D (human). As to the kind of experiment: ITC.
The target of experiment [6] is T1, human centrin 1 T138D, full-length (human, UniProt Q12798 1-172, T138D).
T1 sequence: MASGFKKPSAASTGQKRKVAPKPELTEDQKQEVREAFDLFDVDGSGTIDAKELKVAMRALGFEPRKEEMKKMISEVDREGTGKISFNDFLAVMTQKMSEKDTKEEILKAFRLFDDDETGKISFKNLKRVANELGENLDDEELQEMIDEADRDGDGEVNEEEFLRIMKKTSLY
Nature of the experiment: ITC.

In experiment [7] the target is T2, C-terminal domain of human centrin 1 (M93-Y172) (human, UniProt Q12798 93-172). Nature of the experiment: ITC.
For experiment [8], the target named is T3, C-terminal domain of human centrin 2 (M93-Y172) (human, UniProt P41208 93-172). As to the kind of experiment: ITC.
Experiment [9] has as its target T2, C-terminal domain of human centrin 1 …. As to the kind of experiment: ITC. The source holds these as a separate data set.
Target sequence in this assay (Q12798 93-172): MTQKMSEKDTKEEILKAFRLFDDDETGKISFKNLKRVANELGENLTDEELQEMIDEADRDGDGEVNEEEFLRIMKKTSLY
The target in experiment [10] is T4, human centrin 1, full-length (human, UniProt Q12798 1-172).
T4 sequence: T1 sequence with D138T
As to the kind of experiment: ITC.

Experiment [11] has as its target T1, human centrin 1 T138D, full-length. Nature of the experiment: ITC. This is another data set of the same source.
The target of experiment [12] is T4, human centrin 1, full-length. As to the kind of experiment: ITC. The source holds these as a separate data set.
Experiment [13] addresses T5, C-terminal domain of human centrin 2 T138D (human, UniProt P41208 93-172, T138D). Nature of the experiment: ITC.
The target in experiment [14] is T6, C-terminal domain of human centrin 2 S158D (human, UniProt P41208 93-172, S158D). Nature of the experiment: ITC.
In experiment [15] the target is C-terminal domain of human centrin 2 T138D-S158D (human, UniProt P41208 93-172, T138D | S158D). Nature of the experiment: ITC.
Experiment [16] concerns the target T3, C-terminal domain of human centrin 2 …. Nature of the experiment: ITC. The source holds these as a separate data set.
In experiment [17] the target is T5, C-terminal domain of human centrin 2 …. Nature of the experiment: ITC. This is another data set of the same source.
For experiment [18], the target named is T6, C-terminal domain of human centrin 2 …. Nature of the experiment: ITC. This is another data set of the same source.
The mark [19] stands for this setting: after 3 h at 37 °C, EGTA, HPLC peak integration.
The mark [20] stands for this setting: after 3 h at 37 °C, presence of Ca2+.
[21] abbreviates: after 5 h, without Ca2+ (Fig. 1A, B).

Numbering of substitutions follows the chain as printed. Several values for one entry are separate records, joined by “and”; a condition that tells them apart may be missing. Identical values can stand only once. Like-named read-outs stand apart in the source and are kept apart here.

T5 sequence (P41208 93-172 T138D): as the sequence (Q12798 93-172) above, with R19K, N39K, T46D, N66S, E68Q counted along it
Chain of C-terminal domain of human centrin 2 T138D-S158D (P41208 93-172 T138D/S158D): as the sequence (Q12798 93-172) above, with R19K, N39K, T46D, N66D, E68Q counted along it
T6 sequence (P41208 93-172 S158D): as the sequence (Q12798 93-172) above, with R19K, N39K, N66D, E68Q counted along it
T3 sequence (P41208 93-172): as the sequence (Q12798 93-172) above, with R19K, N39K, N66S, E68Q counted along it
Chain of CK2 (catalytic α and regulatory β subunits complex) (P68400 whole entry): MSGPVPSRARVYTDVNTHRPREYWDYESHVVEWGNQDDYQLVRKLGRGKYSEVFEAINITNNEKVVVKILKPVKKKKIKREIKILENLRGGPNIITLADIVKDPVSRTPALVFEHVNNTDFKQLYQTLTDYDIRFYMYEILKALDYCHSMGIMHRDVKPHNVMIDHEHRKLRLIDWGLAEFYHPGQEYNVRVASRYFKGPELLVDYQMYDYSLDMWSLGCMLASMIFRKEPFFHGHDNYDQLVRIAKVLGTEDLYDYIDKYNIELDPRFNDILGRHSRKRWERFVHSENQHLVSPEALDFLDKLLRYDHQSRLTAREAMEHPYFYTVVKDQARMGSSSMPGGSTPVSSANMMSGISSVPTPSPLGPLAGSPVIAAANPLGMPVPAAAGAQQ
Chain of CK2 (catalytic α and regulatory β subunits complex) (P67870 whole entry partner): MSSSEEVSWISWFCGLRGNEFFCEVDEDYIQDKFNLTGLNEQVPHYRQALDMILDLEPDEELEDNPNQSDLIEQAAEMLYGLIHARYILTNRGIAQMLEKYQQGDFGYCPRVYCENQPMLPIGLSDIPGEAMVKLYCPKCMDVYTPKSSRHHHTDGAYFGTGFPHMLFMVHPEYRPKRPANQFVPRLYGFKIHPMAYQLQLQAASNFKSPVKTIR

For the molecule “human centrin 1 (HsCen1) C-terminal domain, 93-172 (from UniProt Q12798) C-HsCen1 T138E”, the “other: Ka” value in experiment [1] was “weaker; reference 0.54 (0.3)”.
On to “C-HsCen2-S158D: S158D phosphomimetic variant of the C-terminal domain of human centrin 2”, for which the “factor of reduction of the phosphorylation rate at T138” value in experiment [2] (C-HsCen2-S158D versus S158A variant, without Ca2+) is reported as 1.36; in [2] (C-HsCen2-S158D, presence of Ca2+), 2.1.
Turning to “C-HsCen2: C-terminal domain (M93-Y172) of human centrin 2, recombinant; here as CK2 substrate”, the “protein phosphorylated by CK2” value is listed as 45% in experiment [2] (setting [19]); 15% in experiment [2] (setting [20]); 48% in [2] (setting [21]); 50% in experiment [2] (after 48 h, presence of Ca2+).
For the molecule “HsTrBW332L, transducin β peptide 325-340 W332L”, in experiment [3], the Ka came out at 130000 M⁻¹ and the dH was -10.6 kcal/mol.
For “C-HsCen1: C-terminal domain (M93-Y172) of human centrin 1, recombinant; here as CK2 substrate”, in [2], the “reduction of phosphorylation by addition of Ca2+” value turned out to be 30%. Moreover, the “protein phosphorylated by CK2” value in [2] (setting [19]) came out at 62%; in [2] (setting [20]), 30%; in [2] (setting [21]) it was 80%; in [2] (after 10 h, presence of EGTA), 95%; in experiment [2] (after 48 h, presence of Ca2+) it was 80%. Also, the “time after which 95% phosphorylation was achieved” value in experiment [2] (presence of Ca2+) was 48 h.
In the case of “C-HsCen2-K131N: K131N variant of the C-terminal domain of human centrin 2”, in [2] (after 5 h), the “increase in phosphorylation by the mutation versus wild type” value was determined as 12%. Moreover, in [2] (setting [21]), the “protein phosphorylated by CK2” value is on record as 60%.
For 641-RADLHHQHSVLHRALQAWVT-660 [R17-Sfi1], the “factor of decrease of binding constant of HsCen1 compared with R18-Sfi1” value in experiment [4] came to 10. The “factor of increase of affinity by the T138D mutation” value in the experiment with C-HsCen2-T138D was 3. The “factor of reduction of affinity by the S158D mutation” value in the experiment with C-HsCen2-S158D (absence of Ca2+) worked out at 4.7. In addition, in the experiment with C-HsCen2-S158D (presence of Ca2+), the “factor of increase of affinity by the S158D mutation” value is on record as 5. Also, in the experiment with C-HsCen2 T138D-S158D, the “factor of increase of affinity by the T138D-S158D double mutation” value is given as 2.
For “HsTrB, transducin β-derived peptide 325-340 (last WD repeat)”, in experiment [3], the Ka turned out to be 170000 M⁻¹ and the dH is -12.2 kcal/mol.
Regarding “human centrin 1 (HsCen1) C-terminal domain, 93-172 (from UniProt Q12798) C-HsCen1 T138D”, the “other: Ka” value in experiment [1] is on record as “weaker; reference 0.54 (0.3)”.
For “C-HsCen1N131K: N131K variant of the C-terminal domain of human centrin 1”, the “reduction of phosphorylation by addition of Ca2+” value in experiment [2] was 40%. For the same molecule, the “reduction of phosphorylation by the mutation versus wild type” value in experiment [2] (after 5 h) is listed as 30%. In experiment [2] (setting [21]), the “protein phosphorylated by CK2” value is listed as 50%.

B1: HsTrB, transducin β-derived peptide 325-340 (last WD repeat) (peptide)
peptide: Ac-MAVATGSWDSFLKIWN-NH2
For B1, in [5], the dH is -9.97 kcal/mol. Besides, in experiment [6], the Ka is 180000 M⁻¹; the dH is -8.14 kcal/mol; the stoichiometry N (as a rule, the number of molecules, sites or subunits per partner or assembly) was found to be 0.75.

B2: HsSfi1R17inv, repeat 17 peptide of human Sfi1 in reversed sequence orientation (peptide)
peptide: Ac-TVWAQLARHLVSHQHHLDAR-NH2
B2: the Ka in experiment [7] is 690000 M⁻¹; in experiment [9], 1.49e+08 M⁻¹. The dH in [7] is -26.6 kcal/mol; in [8] it was -20.1 kcal/mol and -22 kcal/mol; in experiment [9], -21.6 kcal/mol. Further, the “stoichiometry N” value in [7] is 0.825; in experiment [8] it was 0.91 and 1.09; in experiment [9] it was 0.8.

B3: HsSfiR18, repeat 18 peptide of human Sfi1 (677-692) (peptide)
peptide: Ac-SQHNRQLLRGALRRWK-NH2
For B3, the Ka in experiment [7] is 3.56e+06 M⁻¹; in [10], 3.47e+06 M⁻¹; in experiment [11], 875000 M⁻¹; in experiment [9], 8.15e+07 M⁻¹; in experiment [12], 2.49e+08 M⁻¹; in experiment [6], 2.39e+08 M⁻¹. Also, the dH in experiment [7] was -29.8 kcal/mol; in experiment [10], -34.7 kcal/mol; in experiment [11] it was -36.4 kcal/mol; in [9], -22.5 kcal/mol; in experiment [12], -35.5 kcal/mol; in experiment [6], -36.7 kcal/mol. Moreover, the “stoichiometry N” value came out at 1.03 in [7]; 0.88 in [10]; 0.83 in experiment [11]; 0.99 in experiment [9]; 0.88 in experiment [12]; 0.77 in experiment [6].

B4: HsSfiR17, repeat 17 peptide of human Sfi1 (641-660) (peptide)
peptide: Ac-RADLHHQHSVLHRALQAWVT-NH2
On to B4, for which the Ka in experiment [7] worked out at 120000 M⁻¹; in experiment [10], 347000 M⁻¹; in experiment [8], 190000 M⁻¹; in [13], 230000 M⁻¹; in experiment [14], 40000 M⁻¹; in [9] it was 1.25e+08 M⁻¹. Also, the Ka in [15] was 3.5e+07 M⁻¹; in experiment [16] it was 1.82e+07 M⁻¹; in experiment [17], 4.54e+07 M⁻¹; in [18] it was 1.01e+08 M⁻¹. The dH in experiment [7] is -43.1 kcal/mol; in experiment [10] it was -19.2 kcal/mol; in [8], -31.3 kcal/mol; in experiment [13], -9.76 kcal/mol; in [14], -38.5 kcal/mol; in experiment [9], -18 kcal/mol. Further, the dH in [15] was -22.4 kcal/mol; in experiment [16] it was -20.2 kcal/mol; in [17], -24.3 kcal/mol; in experiment [18], -25.9 kcal/mol. Also, the “stoichiometry N” value turned out to be 0.88 in experiment [7]; 1.12 in experiment [10]; 0.72 in experiment [8]; 0.75 in [13]; 0.77 in experiment [14]; 1.21 in experiment [9]. The “stoichiometry N” value in [15] amounted to 0.91; in experiment [16], 0.95; in experiment [17] it was 0.86; in experiment [18] it was 0.7.
